ChEMBL document CHEMBL1811759, “Synthesis and topoisomerase I inhibitory activity of a novel diazaindeno[2,1-b]phenanthrene analogue of Lamellarin D” (Bioorg Med Chem, 2011)
Active and inactive are the calls of the source. No cut-off for these calls is given here.

What was measured:
[1] = target: T1, DNA topoisomerase 1 (Homo sapiens) (UniProt P11387); assay: Stimulation of human recombinant DNA topoisomerase 1-mediated 751-bp BamHI-EcoRV fragment of SV40 DNA cleavage at 1 to 50 uM after 30 mins by polyacrylamide gel-electrophoresis
T1 sequence (whole entry): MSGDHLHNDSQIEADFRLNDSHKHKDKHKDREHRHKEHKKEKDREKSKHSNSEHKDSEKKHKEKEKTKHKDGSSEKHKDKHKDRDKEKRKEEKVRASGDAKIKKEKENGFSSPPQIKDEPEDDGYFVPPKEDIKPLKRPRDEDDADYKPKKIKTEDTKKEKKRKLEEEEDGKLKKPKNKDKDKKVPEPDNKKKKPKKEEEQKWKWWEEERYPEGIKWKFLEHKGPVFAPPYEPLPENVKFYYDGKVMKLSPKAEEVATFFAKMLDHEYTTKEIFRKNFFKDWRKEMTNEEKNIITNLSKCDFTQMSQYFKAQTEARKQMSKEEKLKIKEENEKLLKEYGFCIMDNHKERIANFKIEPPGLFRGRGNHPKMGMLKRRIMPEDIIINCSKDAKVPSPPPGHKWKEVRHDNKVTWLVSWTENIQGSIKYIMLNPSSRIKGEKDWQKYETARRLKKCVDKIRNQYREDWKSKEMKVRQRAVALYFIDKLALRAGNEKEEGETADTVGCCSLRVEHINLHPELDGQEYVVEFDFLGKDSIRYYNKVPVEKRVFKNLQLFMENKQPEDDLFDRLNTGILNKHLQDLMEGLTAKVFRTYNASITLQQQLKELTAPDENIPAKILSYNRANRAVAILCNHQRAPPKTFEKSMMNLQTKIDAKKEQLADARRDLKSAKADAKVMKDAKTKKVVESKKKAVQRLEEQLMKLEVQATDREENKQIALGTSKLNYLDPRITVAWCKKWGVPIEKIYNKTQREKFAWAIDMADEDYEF
In short: (§1)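 Gel-purified 751-bp BamHI–EcoRV SV40 DNA fragment, uniquely 3'-end labeled (10,000 cpm/sample), incubated with full-length human recombinant topoisomerase I in 10 mM Tris–HCl pH 7.6, 150 mM KCl, 5 mM MgCl2, 0.1 mM DTT, 30 min, 37 °C. Stopped with 0.5% SDS plus 0.3 mg/mL proteinase K (45 min, 42 °C); products resolved on denaturing 8% polyacrylamide/TBE gel.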

NCI-H460 [2] = assay: Antiproliferative activity against human NCI-H460 cells after 1 hr by coulter counter analysis; format: functional, cell-based; settings: NCI-H460, 1 h
In short: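 NCI-H460 NSCLC cells in RPMI-1640 + 10% foetal calf serum; log-phase cells seeded in duplicate, drug added 24 h after seeding for 1 h, then counted (Coulter counter) 72 h later. IC50 = concentration giving 50% decrease in cell growth vs untreated control.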

NCI-H460 [3] = assay: Antiproliferative activity against human NCI-H460 cells after 72 hrs by coulter counter analysis; format: functional, cell-based; settings: NCI-H460, 72 h
In short: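 NCI-H460 cells grown in RPMI-1640 with 10% foetal calf serum; log-phase cells seeded in duplicate, exposed 24 h post-seeding for 72 h continuously, counted by Coulter counter at end of exposure. IC50 taken as concentration halving cell growth relative to untreated control.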

[4] = target: T1, DNA topoisomerase 1 (Homo sapiens); assay: Stimulation of human recombinant DNA topoisomerase 1-mediated 751-bp BamHI-EcoRV fragment of SV40 DNA cleavage at 100 uM after 30 mins by polyacrylamide gel-electrophoresis; in short: as §1

Structure (SMILES) | Activity [1] | IC50 (NCI-H460 [2]) [µM] | IC50 (NCI-H460 [3]) [µM] | Activity [4]
CCc1c2c(nc3ccc(O)cc13)-c1cc3c(c(=O)n1C2)COC(=O)[C@]3(O)CC | Active |  |  | 
COc1cc(-c2[nH]c(=O)c3c(c2-c2ccc(O)c(OC)c2)c2cc(OC)c(O)cc2n3Cc2ccccc2)ccc1O | inactive | 119 |  | 
CC[C@@]1(O)C(=O)OCc2c1cc1n(c2=O)Cc2cc3c(CN(C)C)c(O)ccc3nc2-1 [TOPOTECAN] |  | 1.75 | 0.016 | 
COc1cc(-c2c3n(c(=O)c4c2c2cc(OC)c(O)cc2n4C)COc2cc(O)c(OC)cc2-3)ccc1O |  | 4.02 | 0.35 | Active
COc1cc2c3c(-c4ccc(OC(C)C)c(OC)c4)c(-c4ccc(OC(C)C)c(OC)c4)[nH]c(=O)c3n(Cc3ccccc3)c2cc1OCc1ccccc1 | inactive | > 150 |  | 
COc1cc(-c2[nH]c(=O)c3[nH]c4cc(O)c(OC)cc4c3c2-c2ccc(O)c(OC)c2)ccc1O | inactive | 60.8 |  | 
COc1cc(-c2c3c4cc(OC)c(O)cc4oc(=O)c3n3ccc4cc(O)c(OC)cc4c23)ccc1O [LAMELLARIN D] | Active | 0.066 | 0.003 | 
COc1cc(-c2[nH]c(=O)c3[nH]c4cc(OC)c(O)cc4c3c2-c2ccc(O)c(OC)c2)ccc1O |  | 60.8 |  | 
Cn1c2ccccc2c2cc3n(c(=O)c21)COc1ccccc1-3 |  | 118 |  | 
COc1cc(-c2[nH]c(=O)c3c(c2-c2ccc(O)c(OC)c2)c2ccccc2n3C)ccc1O |  | 60.8 |  | 
COc1cc(-c2[nH]c(=O)c3c(c2-c2ccc(OC(C)C)c(OC)c2)c2ccccc2n3C)ccc1OC(C)C |  | 60.8 |  | 
